Screening results: PubChem, several laboratories
Shown are actives, neighbours in structure and some others; about 4.5% of the full set was active somewhere.
UPR CHOP act – activators of apoptotic CHOP UPR arm, primary screen, cell-based, CHO-CHOP luciferase reporter, luminescence, uHTS; UPR activation; percent of tunicamycin response over DMSO baseline; activation, % at 10 µM; 330,000 compounds, 0.34% hits; AID 449763, 2010;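 active = at 10 µM dose, activation of 40% or more, normalized to positive control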;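 note: 100% = tunicamycin at 10 µg/mL and 0% = DMSO alone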
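System: CHO CHOP reporter cells. Amount: 500 cells per well. Buffer or medium: F12 medium, 10% FBS. Compound dosing: one dose, 10 µM in 0.5% DMSO. Incubation: 6 h compound exposure at 37 °C after overnight seeding. Technique: Steady-Glo luciferase luminescence. Benchmarks: tunicamycin and DMSO controls.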
CHOP inh – inhibitors of CHOP promoter induction, primary screen, cell-based, unfolded protein response, luciferase reporter; CHO-K1 CHOP-promoter luciferase, tunicamycin-induced, 15-18 h; inhibition, % at 10 µM; 220,000 compounds, 3.8% hits;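 active = compounds that reduced the stress-induced luciferase reporter signal by more than about 70% of percent inhibition, limit read from the data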;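 note: 0% = tunicamycin plus vehicle and 100% = wells without tunicamycin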
UPR XBP1 act – activators of adaptive XBP1 UPR arm, primary screen, cell-based, CHO-XBP1 luciferase reporter, luminescence, uHTS. IRE1-XBP1 UPR activation; percent of tunicamycin response, DMSO as zero. activation, % at 20 µM. 330,000 compounds, 0.33% hits. AID 463104, 2010;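 active = versus positive control, 20 µM dose yields 30% or more activation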;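 note: 100% = tunicamycin at 10 µg/mL and 0% = DMSO only wells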
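Material: CHO-XBP1 cells stably carrying IRE1-XBP1-driven luciferase reporter | Medium: F12 with 10% serum | Compound dosing: 20 µM single concentration, DMSO 1% | Incubation: Overnight seeding at 37 °C, 6 h compound treatment at 37 °C | Detection: Steady-Glo luminescence read | Read-out basis: % activation of reporter signal versus tunicamycin and DMSO controls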
p97 inhibitor – inhibitors of human p97 ATPase, primary screen, biochemical | Transitional endoplasmic reticulum ATPase (Homo sapiens), P55072 | recombinant p97 ATPase, Kinase-Glo ATP luminescence, 3 h | inhibition, % at 8 µM | 220,000 compounds, 0.42% hits | AID 1481, 2009; in the data active = inhibition above about 15%;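 note: 0% = DMSO vehicle and 100% = wells lacking enzyme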
Target sequence (P55072 whole entry, looked up): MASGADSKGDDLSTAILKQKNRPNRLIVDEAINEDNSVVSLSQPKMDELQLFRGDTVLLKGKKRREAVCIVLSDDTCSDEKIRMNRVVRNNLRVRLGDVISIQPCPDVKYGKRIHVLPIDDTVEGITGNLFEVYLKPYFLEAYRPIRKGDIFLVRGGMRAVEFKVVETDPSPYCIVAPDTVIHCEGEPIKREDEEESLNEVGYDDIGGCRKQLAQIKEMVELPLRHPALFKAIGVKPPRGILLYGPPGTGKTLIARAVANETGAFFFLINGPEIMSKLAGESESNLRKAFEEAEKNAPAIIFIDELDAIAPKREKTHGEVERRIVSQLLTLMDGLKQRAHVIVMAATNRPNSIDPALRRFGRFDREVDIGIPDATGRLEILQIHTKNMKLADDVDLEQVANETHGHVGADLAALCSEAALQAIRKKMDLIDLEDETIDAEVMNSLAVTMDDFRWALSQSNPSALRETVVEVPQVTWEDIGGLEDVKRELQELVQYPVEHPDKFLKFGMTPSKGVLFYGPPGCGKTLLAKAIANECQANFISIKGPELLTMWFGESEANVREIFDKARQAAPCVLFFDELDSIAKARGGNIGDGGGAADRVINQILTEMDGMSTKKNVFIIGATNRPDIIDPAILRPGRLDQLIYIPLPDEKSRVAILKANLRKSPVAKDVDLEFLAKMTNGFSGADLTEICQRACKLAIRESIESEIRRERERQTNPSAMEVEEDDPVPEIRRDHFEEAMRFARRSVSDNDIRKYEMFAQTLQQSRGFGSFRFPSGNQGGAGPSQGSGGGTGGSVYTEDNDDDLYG
NS3 helicase inh – inhibitors of HCV NS3 helicase, primary screen, biochemical, Cy5 molecular beacon fluorescence | NS3 helicase DNA unwinding | inhibition, % at 10.9 µM | 290,000 compounds, 0.56% hits;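 active = inhibition above the mean of all tested compounds plus 3 SD, set per campaign, cut at about 35% in these data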;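 note: 0% = DMSO wells and 100% = thioflavine S control wells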
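System: Hepatitis C virus NS3 helicase domain fragment enzyme | Reagent: Annealed dual-labelled DNA beacon duplex, ATP-started | Compound dosing: 10.9 µM single point, 0.8% DMSO | Incubation: 1 h reaction at 25 °C, ATP-initiated | Technique: Cy5 fluorescence | Evaluation: Percent inhibition from t60/t0 fluorescence ratio | Benchmarks: Low DMSO, high thioflavine S at 110 µM | Replication: Singlicate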
PfM18AAP inh – PfM18AAP inhibitors, malaria aminopeptidase, primary screen, biochemical, QFRET, recombinant enzyme | AID 1822, 2009 | H-Glu-NHMec fluorogenic cleavage | 290,000 compounds, 1.2% hits | M18 aspartyl aminopeptidase (Plasmodium falciparum 3D7) | inhibition, % at 7.35 µM;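 active = inhibition above the campaign mean inhibition over all tested compounds plus 3 SD, cut at about 28% in these data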;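 note: 0% = plate median of test compound wells and 100% = 2 mM ZnCl2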
CHOP confirm – retest of CHOP induction inhibitors, confirmation, cell-based. inhibition, % at 10 µM. AID 504437, 2011. shares compounds with CHOP inh. 2,100 compounds, 45% hits. CHO-CHOP promoter luciferase reporter, tunicamycin-induced, luminescence;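 active = mean of three repeat readings of reporter signal inhibition above a set limit, cut at about 70% in these data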;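 note: 0% = tunicamycin plus vehicle and 100% = wells lacking tunicamycin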
Starred values were filed as active, the others as inactive; / = no result given.

SMILES	UPR CHOP act	CHOP inh	UPR XBP1 act	p97 inhibitor	NS3 helicase inh	PfM18AAP inh	CHOP confirm
CN(C)c1ccc(C=Nc2ccccc2C(N)=O)cc1	-8.3	-17.5	-4.0	0.3	4.9	7.6	/
CCC(C)[C@H](NC(=O)OC(C)(C)C)C(=O)N/N=C/C1=Cc2ccccc2OC1 (some centres undefined)	0.4	105.8*	2.5	-3.7	-8.6	-0.4	39.9
C=CCN1C=C2C(=O)C(C)(OC(=O)c3ccc(OC)cc3)C(=O)C(c3ccco3)=C2C=C1CCCC (centres undefined)	-0.8	-7.2	2.0	/	/	/	/
Cc1ccc(-c2cc(-c3ccc(C)o3)nc(N)c2C#N)cc1	-1.8	100.7*	-6.9	3.3	11.6	0.4	9.7
Cc1ccc(O)c(-c2cc(-c3cccc(Br)c3)n[nH]2)c1	3.5	96.7*	6.5	4.5	-2.5	-0.7	33.8
Cc1ccc2[nH]c(O)c(N=NC(=O)CCc3ccccc3)c2c1Br	-0.3	106.8*	-2.5	6.2	-12.6	6.7	83.0*
CCOc1cc(/C=N/NC(=O)COc2cccc(C)c2)ccc1OC(=O)c1cccs1	3.8	106.2*	7.9	-5.8	-5.8	9.3	94.2*
CCSc1nc2sc3c(c2c(=O)[nH]1)CCCC3	-1.7	-6.9	0.4	-4.9	-2.6	-8.3	/
Cc1c(C(C)C[C@H](C)O)oc(=O)c2c1Oc1c(C)c(C(C)C[C@H](C)O)oc(=O)c1C2 (some centres undefined)	1.7	/	-1.0	/	/	/	/
COc1ccc2nc3sc(C(=O)NCc4cccs4)c(N)c3cc2c1	-0.1	102.0*	-2.0	5.2	7.5	9.2	8.6
O=C(NCC1CC1)C1(S(=O)(=O)c2ccccc2)CC=CC1	-1.1	/	0.4	/	22.0	-5.4	/
CCCCCCCOC(=O)c1nc(Cl)c(Cl)c(N)c1Cl	0.7	98.7*	0.8	-4.6	-9.3	-9.5	54.6
O=C(Nc1nc2ccccc2s1)c1ccccc1	-1.5	2.1	-5.7	1.0	-3.7	-0.6	/
O=C1CC(c2ccco2)CC(O)=C1C=Nc1cc(Cl)ccc1Cl (centres undefined)	19.5	65.5	1.9	2.2	32.0	10.8	/
Cc1cccc(C)c1N(CC(O)Cn1c2ccccc2c2ccccc21)S(C)(=O)=O (centres undefined)	3.5	43.1	3.1	-0.7	-12.8	-7.5	/
CCOc1ccc(CCNC(=O)COC(=O)c2cc(=O)[nH]c3ccccc23)cc1OCC	1.2	/	-0.9	/	/	/	/
CCC(NC(=O)Nc1nnc(C(F)(F)F)s1)(C(F)(F)F)C(F)(F)F	8.6	103.1*	-1.2	-5.5	7.3	-8.2	115.2*
COC(=O)c1ccc(N2NC(=O)/C(=C/c3cc(OC)c(OC)c(OC)c3)C2=O)cc1	10.0	/	16.6	/	-8.9	6.4	/
O=[N+]([O-])c1ccc2nc(-[n+]3c(-c4ccccc4)cc(-c4ccccc4)cc3-c3ccccc3)[nH]c2c1	0.9	-39.6	-1.9	-8.0	-12.6	-3.5	/
Oc1ccc(Br)cc1-c1cc(-c2ccccc2F)[nH]n1	4.9	98.3*	3.3	-5.9	-5.6	-2.2	99.7*
O=C(NNC(=S)NC(=O)c1ccc(Br)cc1)c1cccc([N+](=O)[O-])c1	-1.0	/	7.1	/	10.2	-1.8	/
CC(C)(C=O)C1=CC(=O)c2ccccc2C1=O	/	98.2*	/	2.3	9.7	-4.1	-225.4
O=[N+]([O-])CC1(n2nc3ccccc3n2)CCCCC1	-0.2	/	-2.2	/	/	/	/
COc1ccc(/C=C2\SC(=S)N(CCCC(=O)Nc3ccc(O)cc3)C2=O)cc1	-7.4	99.3*	-1.9	9.7	5.1	-2.2	112.1*
Nn1c(Nc2ccccc2)nc2sc3c(c2c1=O)CCC3	/	96.5*	/	3.0	-8.6	1.7	45.2
SMILES	UPR CHOP act	CHOP inh	UPR XBP1 act	p97 inhibitor	NS3 helicase inh	PfM18AAP inh	CHOP confirm
CN(C)c1ccc(O)c2c1CC1CC3C(N(C)C)C(=O)C(C(N)=O)=C(O)[C@@]3(O)C(=O)C1=C2O (some centres undefined)	14.1	/	0.0	/	/	/	/
CCCCOP(=O)(OCCCC)C1(NS(=O)(=O)c2ccccc2)C=CC(=O)c2ccccc21 (centres undefined)	0.9	96.1*	-1.4	-0.9	-5.8	8.2	63.3
O=[N+]([O-])c1ccccc1/C=C/C=N/n1c(-c2ccccc2)n[nH]c1=S	-0.3	9.8	0.9	-2.5	0.6	15.6	/
CCOC(=O)C1=C(C)NC(=O)NC1C(C)C (centres undefined)	1.8	/	-0.8	/	/	/	/
CCOC(=O)c1sc2nc(NC(=O)C3CCCCC3)sc2c1C	3.9	41.5	-0.6	-9.7	9.6	-0.7	/
Cc1cc(-c2cc(-c3ccc(Cl)cc3)nc(N)c2C#N)co1	-3.0	106.3*	1.9	11.5	21.7	4.1	-48.3
Cc1cc(C)c(C)c(S(=O)(=O)N2CCN(C(=O)C3CSC4(C)CCC(=O)N34)CC2)c1C (centres undefined)	0.9	/	1.1	/	/	/	/
CCOc1ccc(CCNc2ccc3nnc(-c4ccccc4)n3n2)cc1OCC	0.6	96.7*	-3.6	2.7	-6.0	1.5	64.5
NC(=O)c1sc2nc(-c3ccccc3)c3c(c2c1N)CCCC3	-1.1	26.1	5.3	-3.7	27.2	17.1	/
CCc1cc2ccc(C)c(C)c2nc1SCC(=O)NNC(=O)c1ccco1	2.6	/	-2.5	/	-1.9	0.5	/
Cc1ccc(C(C(=O)NCc2ccco2)N(C(=O)CNC(=O)c2cccs2)c2c(C)cccc2C)cc1 (centres undefined)	4.6	100.7*	18.7	-5.5	7.8	-0.9	80.4*
O=C(CCNC(=O)C1CCN(S(=O)(=O)c2ccc(F)cc2)CC1)NCCc1ccc(Cl)cc1	1.9	/	-3.9	/	-9.1	4.2	/
CC1=CC(C)(C)Nc2ccc(OC(=O)CCN3C(=O)c4ccccc4C3=O)cc21	-5.1	108.0*	-7.3	2.4	-8.5	-2.0	-219.7
NS(=O)(=O)c1ccc(NC(=O)c2cc(Cl)sc2Cl)cc1	1.3	/	-5.1	/	1.0	2.6	/
CC(C)CC(=O)/C=C/n1c(=S)oc2ccccc21	/	108.0*	/	1.5	2.2	8.8	42.4
CC(C)(C)c1cc(OC(=O)c2ccncc2)ccc1O	-0.7	39.4	-0.1	0.6	0.4	-1.4	/
Cc1ccccc1/C=N/n1c(-c2cc(-c3ccccc3)n[nH]2)n[nH]c1=S	0.8	103.8*	-2.3	-7.3	0.3	7.4	57.1
O=S(=O)(NCc1cc(-c2ccc(Cl)cc2)no1)c1ccc(Cl)cc1	-3.3	101.8*	-0.6	9.4	-5.2	8.2	45.8
Oc1cccc(/C=N/Nc2cccc3cccnc23)c1	1.6	21.1	-1.7	-7.7	8.9	23.5	/
Cc1cc(C)n(-c2nc(Nc3ccccc3C)nc(-n3nc(C)cc3C)n2)n1	5.2	98.6*	-3.2	-1.6	4.7	-5.8	36.2
